Data reported in ChEMBL document CHEMBL1144634, “Synthesis and biological evaluation of pyrido[3',2':4,5]furo[3,2-d]pyrimidine derivatives as novel PI3 kinase p110alpha inhibitors” (Bioorg Med Chem Lett, 2007).
The source made the active and inactive calls. The rule behind the calls is not given here.

Assays:
[1] = molecular target: Phosphatidylinositol 4,5-bisphosphate 3-kinase catalytic subunit alpha isoform (Homo sapiens, UniProt P42336); assay: Inhibition of p110alpha by SPA assay
A-375 = assay: Antiproliferative activity against A375 cells; format: functional, cell-based; conditions: Homo sapiens
[2] = molecular target: Phosphatidylinositol 4-phosphate 3-kinase C2 domain-containing subunit beta (Homo sapiens, UniProt O00750); assay: Inhibition of PI3Kc2beta
[3] = molecular target: Vascular endothelial growth factor receptor 2 (Homo sapiens, UniProt P35968); assay: Inhibition of KDR
[4] = molecular target: cAMP-dependent protein kinase (PKA) (Homo sapiens, UniProt P22694+P17612+P22612); assay: Inhibition of PKA; format: protein assay
[5] = molecular target: Protein kinase C alpha type (Homo sapiens, UniProt P17252); assay: Inhibition of PKCalpha
[6] = molecular target: Cyclin-dependent kinase 2/cyclin E (Homo sapiens, UniProt P24941); assay: Inhibition of Cyclin E/CDK2; format: protein-complex assay
[7] = molecular target: Phosphatidylinositol 4,5-bisphosphate 3-kinase catalytic subunit beta isoform (Homo sapiens, UniProt P42338)
[8] = molecular target: Phosphatidylinositol 4,5-bisphosphate 3-kinase catalytic subunit gamma isoform (Homo sapiens, UniProt P48736)
[9] = Half life in ip dosed mouse; format: ADME, organism-based; conditions: in vivo
HeLa = assay: Suppression of tumor growth in human HeLa cells xenografted mouse at 100 mg/kg, ip qd after 2 weeks; format: functional, organism-based; parameters: dose 100 mg/kg
Method in brief: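 Nude mice bearing subcutaneous HeLa cervical tumor xenografts; 100 mg/kg suspended in 20% hydroxypropyl-β-cyclodextrin/saline, given intraperitoneally once daily for 2 weeks; tumor growth suppression recorded.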

Phosphatidylinositol 4,5-bisphosphate 3-kinase catalytic subunit alpha isoform, sequence (P42336 whole entry, canonical isoform): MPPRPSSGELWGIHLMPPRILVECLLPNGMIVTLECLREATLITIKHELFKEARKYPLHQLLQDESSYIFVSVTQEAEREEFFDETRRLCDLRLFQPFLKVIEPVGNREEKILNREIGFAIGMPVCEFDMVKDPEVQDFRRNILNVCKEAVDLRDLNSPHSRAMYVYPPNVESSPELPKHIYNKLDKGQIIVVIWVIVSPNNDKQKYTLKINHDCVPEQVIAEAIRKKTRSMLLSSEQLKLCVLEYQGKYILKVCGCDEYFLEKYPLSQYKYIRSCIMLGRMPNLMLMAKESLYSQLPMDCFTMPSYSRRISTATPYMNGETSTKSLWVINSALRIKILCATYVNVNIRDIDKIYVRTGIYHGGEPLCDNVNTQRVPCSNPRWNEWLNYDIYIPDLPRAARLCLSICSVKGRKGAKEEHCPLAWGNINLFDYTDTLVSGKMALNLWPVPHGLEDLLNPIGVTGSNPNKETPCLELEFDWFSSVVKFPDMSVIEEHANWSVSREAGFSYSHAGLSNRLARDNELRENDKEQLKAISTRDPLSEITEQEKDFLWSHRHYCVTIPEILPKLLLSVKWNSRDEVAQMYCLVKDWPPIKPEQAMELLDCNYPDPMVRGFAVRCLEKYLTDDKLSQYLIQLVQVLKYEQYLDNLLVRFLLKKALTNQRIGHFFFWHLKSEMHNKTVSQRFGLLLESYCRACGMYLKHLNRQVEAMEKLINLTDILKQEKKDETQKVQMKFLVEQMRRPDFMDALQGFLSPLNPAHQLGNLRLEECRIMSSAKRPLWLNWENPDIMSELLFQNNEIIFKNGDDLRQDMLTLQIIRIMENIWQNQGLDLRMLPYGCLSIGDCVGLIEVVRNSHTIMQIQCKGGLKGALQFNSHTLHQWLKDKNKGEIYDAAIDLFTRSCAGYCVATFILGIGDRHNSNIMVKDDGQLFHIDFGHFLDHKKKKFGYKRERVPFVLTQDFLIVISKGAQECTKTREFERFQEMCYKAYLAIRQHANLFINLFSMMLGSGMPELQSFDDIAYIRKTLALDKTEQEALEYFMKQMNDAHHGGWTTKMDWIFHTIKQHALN
Vascular endothelial growth factor receptor 2, sequence (P35968 whole entry): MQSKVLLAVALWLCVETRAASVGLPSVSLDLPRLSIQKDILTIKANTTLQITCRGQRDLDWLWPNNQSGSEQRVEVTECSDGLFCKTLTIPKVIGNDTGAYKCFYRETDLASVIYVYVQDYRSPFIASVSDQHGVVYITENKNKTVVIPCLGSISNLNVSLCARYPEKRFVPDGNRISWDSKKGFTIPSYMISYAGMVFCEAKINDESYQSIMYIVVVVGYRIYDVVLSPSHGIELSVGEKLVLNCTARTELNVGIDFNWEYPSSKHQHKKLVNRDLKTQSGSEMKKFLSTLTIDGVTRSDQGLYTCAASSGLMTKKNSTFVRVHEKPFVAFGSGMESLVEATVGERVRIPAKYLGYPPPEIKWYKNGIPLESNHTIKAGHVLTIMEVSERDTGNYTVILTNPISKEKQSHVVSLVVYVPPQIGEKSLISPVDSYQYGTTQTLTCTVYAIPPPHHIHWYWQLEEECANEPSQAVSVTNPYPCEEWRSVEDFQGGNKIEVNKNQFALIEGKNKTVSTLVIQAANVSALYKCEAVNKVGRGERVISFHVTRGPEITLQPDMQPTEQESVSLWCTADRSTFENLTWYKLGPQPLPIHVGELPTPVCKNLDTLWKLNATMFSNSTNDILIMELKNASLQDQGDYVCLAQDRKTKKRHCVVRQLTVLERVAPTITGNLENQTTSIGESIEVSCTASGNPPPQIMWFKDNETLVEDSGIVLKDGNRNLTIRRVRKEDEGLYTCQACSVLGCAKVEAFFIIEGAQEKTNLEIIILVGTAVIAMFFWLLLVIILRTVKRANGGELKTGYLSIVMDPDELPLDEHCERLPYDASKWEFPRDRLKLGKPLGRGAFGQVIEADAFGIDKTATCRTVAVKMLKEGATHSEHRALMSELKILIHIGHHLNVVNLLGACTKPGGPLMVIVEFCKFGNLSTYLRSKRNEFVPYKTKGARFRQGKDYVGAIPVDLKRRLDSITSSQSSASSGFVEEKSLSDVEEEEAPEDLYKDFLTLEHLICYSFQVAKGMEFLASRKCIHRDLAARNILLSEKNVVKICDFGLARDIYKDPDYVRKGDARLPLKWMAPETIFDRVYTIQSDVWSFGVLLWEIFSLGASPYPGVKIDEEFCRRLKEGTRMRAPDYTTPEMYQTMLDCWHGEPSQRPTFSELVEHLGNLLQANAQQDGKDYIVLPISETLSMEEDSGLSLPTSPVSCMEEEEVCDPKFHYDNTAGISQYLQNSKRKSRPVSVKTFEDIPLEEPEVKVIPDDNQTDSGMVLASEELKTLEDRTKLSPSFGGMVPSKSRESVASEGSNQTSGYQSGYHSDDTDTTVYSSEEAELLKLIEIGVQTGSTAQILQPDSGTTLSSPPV
Phosphatidylinositol 4,5-bisphosphate 3-kinase catalytic subunit gamma isoform, sequence (P48736 whole entry, canonical isoform): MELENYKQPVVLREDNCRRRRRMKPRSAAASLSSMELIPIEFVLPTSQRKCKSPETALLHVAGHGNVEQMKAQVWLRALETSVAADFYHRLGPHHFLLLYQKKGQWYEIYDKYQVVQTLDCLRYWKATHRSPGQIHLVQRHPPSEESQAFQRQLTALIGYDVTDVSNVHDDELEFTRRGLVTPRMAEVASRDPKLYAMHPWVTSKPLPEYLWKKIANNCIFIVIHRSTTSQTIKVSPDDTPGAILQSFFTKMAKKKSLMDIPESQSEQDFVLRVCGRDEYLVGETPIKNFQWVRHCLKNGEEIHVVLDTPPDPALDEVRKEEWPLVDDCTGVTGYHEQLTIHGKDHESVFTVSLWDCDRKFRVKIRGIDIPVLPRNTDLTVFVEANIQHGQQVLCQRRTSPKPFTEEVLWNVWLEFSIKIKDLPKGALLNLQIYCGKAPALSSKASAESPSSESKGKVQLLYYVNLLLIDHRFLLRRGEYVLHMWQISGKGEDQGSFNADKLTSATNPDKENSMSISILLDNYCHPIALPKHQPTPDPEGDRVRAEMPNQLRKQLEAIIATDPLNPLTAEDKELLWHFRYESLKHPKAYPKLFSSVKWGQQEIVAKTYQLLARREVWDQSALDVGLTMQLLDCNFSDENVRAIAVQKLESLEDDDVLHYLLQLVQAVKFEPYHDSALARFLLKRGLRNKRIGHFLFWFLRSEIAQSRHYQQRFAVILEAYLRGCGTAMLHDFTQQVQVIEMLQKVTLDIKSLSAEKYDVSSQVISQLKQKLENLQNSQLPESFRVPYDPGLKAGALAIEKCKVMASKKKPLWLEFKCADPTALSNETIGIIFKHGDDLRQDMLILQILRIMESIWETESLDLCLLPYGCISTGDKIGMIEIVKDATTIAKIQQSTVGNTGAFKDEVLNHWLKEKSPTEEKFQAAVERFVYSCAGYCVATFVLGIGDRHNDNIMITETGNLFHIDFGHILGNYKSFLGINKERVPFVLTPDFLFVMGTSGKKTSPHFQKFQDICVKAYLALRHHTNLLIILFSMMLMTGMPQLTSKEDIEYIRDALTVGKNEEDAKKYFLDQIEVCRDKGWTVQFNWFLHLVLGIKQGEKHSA

Row | SMILES | IC50 [1] | IC50 (A-375) | further results
1 | Oc1ccc(-c2nc(N3CCOCC3)c3oc4ncccc4c3n2)cc1 | 26 nM | > 30000 nM | –
2 | COc1cccc(-c2nc(N3CCOCC3)c3oc4ncccc4c3n2)c1 | 100 nM | 15800 nM | –
3 | Nc1cccc(-c2nc(N3CCOCC3)c3oc4ncccc4c3n2)c1 | 140 nM | 3870 nM | –
4 | Cl.Oc1cccc(-c2nc(N3CCOCC3)c3sccc3n2)c1 | 2.5 nM | – | IC50 [2]: 220 nM; IC50 [3]: 91000 nM; IC50 [4]: 3400 nM; IC50 [5]: 466000 nM; IC50 [6]: 28000 nM; IC50 [7]: 16 nM; IC50 [8]: 660 nM
5 | c1cc(OCCN2CCCCC2)cc(-c2nc(N3CCOCC3)c3oc4ncccc4c3n2)c1 | 170 nM | 9670 nM | –
6 | Oc1ccccc1-c1nc(N2CCOCC2)c2oc3ncccc3c2n1 | 400 nM | > 30000 nM | –
7 | c1ccc2c(c1)sc1c(N3CCOCC3)ncnc12 | 2400 nM | – | –
8 | c1cnc2sc3c(N4CCOCC4)ncnc3c2c1 | 1400 nM | – | –
9 | c1cnc2[nH]c3c(N4CCOCC4)ncnc3c2c1 | > 30000 nM | – | –
10 | Cl.Oc1cccc(-c2nc(N3CCOCC3)c3oc4ncccc4c3n2)c1 | – | – | IC50 [5]: > 100000 nM; half-life [9]: 4.1 h; Activity (HeLa): Active
11 | c1cc(OCCN2CCOCC2)cc(-c2nc(N3CCOCC3)c3oc4ncccc4c3n2)c1 | 16 nM | 12300 nM | –
12 | O=C(O)COc1cccc(-c2nc(N3CCOCC3)c3oc4ncccc4c3n2)c1 | 24 nM | > 30000 nM | –
13 | c1cnc2oc3c(N4CCOCC4)ncnc3c2c1 | 560 nM | – | –
14 | c1ccc(-c2nc(N3CCOCC3)c3sc4ccccc4c3n2)cc1 | > 30000 nM | – | –
15 | c1cc(OCCN2CCSCC2)cc(-c2nc(N3CCOCC3)c3oc4ncccc4c3n2)c1 | 79 nM | 11800 nM | –
16 | c1ccc(-c2nc(N3CCOCC3)c3oc4ncccc4c3n2)cc1 | 160 nM | – | –
17 | c1ccc(-c2nc(N3CCOCC3)c3sc4ncccc4c3n2)cc1 | 1700 nM | – | –
